# Measurements published in ChEMBL document CHEMBL1124624, “Synthesis and biological evaluation of 4,6-diethyl-1,3,4,5-tetrahydropyrano[4,3-b]indole-4-acetic acid, an isomer of etodolac” (J Med Chem, 1989).
# Key:
# Rattus norvegicus = assay: Antiinflammatory activity of the perorally administered compound assessed in adjuvant arthritis assay in rat; format: functional; details: po
# Procedure, shortened: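 Rats given test compound by mouth in the curative (established-disease) adjuvant arthritis/edema model. Inhibition of paw edema was scored, and potency is given as an ED50 in mg/kg.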
# [1] = In vitro inhibition of prostaglandin E2 production in cultured chondrocytes; format: functional, cell-based
# Procedure, shortened: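 Cultured chondrocytes were exposed to compound at neutral pH over a short incubation period. Prostaglandin E2 production was measured, and inhibitory potency is given as an IC50.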
SMILES,IC50 [1] [nM],ED50 (Rattus norvegicus) [mg/kg]
CCc1cccc2c3c([nH]c12)C(CC)(CC(=O)O)CCCC3 (configuration not stated),–,> 50
CCC1(CC(=O)O)OCCc2c1[nH]c1ccccc21 (configuration not stated),100,6.8
CCc1cccc2c3c([nH]c12)C(CC)(CC(=O)O)CCC3 (configuration not stated),20,1.9
CCc1cccc2c3c([nH]c12)C(CC)(CC(=O)O)CC3 (configuration not stated),–,6.2

# More lines, main results first:
IC50 [1] [nM],SMILES,ED50 (Rattus norvegicus) [mg/kg]
300,CCC1(CC(=O)O)SCCc2c1[nH]c1ccccc21 (configuration not stated),> 25
50,CCc1cccc2c3c([nH]c12)C(CC)(CC(=O)O)COC3 (configuration not stated),3
23,CCc1cccc2c3c([nH]c12)C(CC)(CC(=O)O)OCC3 (configuration not stated) [ETODOLAC],0.7
